Assay outcomes as filed in PubChem.
Beta2AR agonist – human beta-2 adrenergic receptor agonism by FAP | AID 504454 | P07550 | Am2.2-beta2AR cells, FAP receptor internalization, flow cytometry | response, % (no concentration beside the values) | hit rate 0.43% among 340,000;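 active means response above a set limit, near 3 SD of response in nonfluorescent compounds, cut at about 42% in these data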
ABHD5-PLIN5 inh – blocks binding of human ABHD5 to perilipin-5. Split G. princeps luciferase complementation, luminescence, 4 h. inhibition, % at 4 µM. hit rate 0.78% among 360,000. Q00G26+Q8WTS1;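 active means inhibition above the mean inhibition across every tested compound plus 3 SD, cut at about 22% in these data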;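 further: 0% = DMSO only wells and the 100% control is not disclosed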
NadD inh – NadD (S. aureus) enzyme inhibition; purified NadD enzyme, colorimetric absorbance read-out; hit rate 0.78% among 360,000; AID 602399; inhibition, % at 20 µM; in the data active means inhibition above about 26%
GRK2 aptamer HTS – inhibitors of human GRK2 displacing RNA aptamer | bead flow cytometry, FAM-aptamer displacement from GRK2 | P25098 | inhibition of aptamer binding, % at 10 µM | hit rate 0.59% among 330,000;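 active means inhibition of aptamer binding above 40%, roughly 3 SD of noise, on plates passing a quality check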;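 further: median bead fluorescence of bound FAM aptamer so fluorescent compounds give negative values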
SENP1 inh – inhibitors of human SENP1 SUMO protease catalytic domain; hit rate 0.21% among 360,000; recombinant SENP1 catalytic domain, CyPet-SUMO1-YPet FRET cleavage; inhibition, % at 10 µM;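 active means inhibition at least 30% at 10 µM, raw YFP signal under a set limit, fluorescence ratio 0.5 to 1.5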;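 further: 0% = enzyme with DMSO and 100% = no enzyme wells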
Target sequence (Q9P0U3 419-644 limits assumed): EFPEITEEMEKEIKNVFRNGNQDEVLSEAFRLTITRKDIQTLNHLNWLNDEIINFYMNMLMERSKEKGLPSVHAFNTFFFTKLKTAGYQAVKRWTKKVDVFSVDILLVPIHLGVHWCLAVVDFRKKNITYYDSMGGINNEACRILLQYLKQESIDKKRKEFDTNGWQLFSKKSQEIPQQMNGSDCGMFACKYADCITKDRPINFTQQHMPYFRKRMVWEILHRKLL
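Compound: 10 µM single point, 0.5% DMSO; Test system: hSENP1 catalytic domain, recombinant; Timing: 50 min reaction at room temperature; Technique: FRET, CFP and YFP emission; Control set: no-enzyme wells low, DMSO-plus-enzyme wells high control.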
GRK2 inh confirm – confirmation of human GRK2 inhibitors displacing RNA aptamer | bead-bound GRK2, FAM-aptamer displacement, flow cytometry | shares compounds with GRK2 aptamer HTS | aptamer displacement, % at 10 µM | hit rate 4% among 2,000;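 active means aptamer displacement above 40%, near three times the noise of non-fluorescent compounds, on plates passing quality checks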;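 further: negative values mostly reflect intrinsic compound fluorescence rather than true enhancement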
Aptamer quench SP – counter-screen for GRK2 aptamer inhibitors: fluorescent aptamer quenchers. shares compounds with GRK2 aptamer HTS. Carboxyfluorescein RNA aptamer on beads, flow cytometry quenching; active compounds read low. fluorescence response (% of DMSO), % at 10 µM. 2,000 tested, under 10 active;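 active means compounds that quench the bead-bound fluorescent RNA probe, cutting fluorescence to under half of the solvent control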;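 further: counterscreen run without GRK2 so only probe quenching by compound is measured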
* hit, by the source's call; / = no result shown. Only some compounds are listed: those with a hit (about 2.5% of all), similar ones and a draw of the others.

SMILES | Beta2AR agonist | ABHD5-PLIN5 inh | NadD inh | GRK2 aptamer HTS | SENP1 inh | GRK2 inh confirm | Aptamer quench SP
COc1cc(/C=C\C(=O)O)cc(S(=O)(=O)N2CCCCCC2)c1OC | -1.2 | -4.8 | -2.6 | / | 1.0 | / | /
CN(C)C(=O)CCc1ccc2c3c([nH]c2c1)[C@]1(C)[C@@H](C(=O)N2CCCCC2)C[C@H](CC(=O)NCc2ccco2)C(=O)N1CC3 | -11.8 | -9.3 | 1.8 | 0.0 | -1.0 | / | /
N#C/C(=C\c1cccc(Cl)c1)C(=O)c1ccccc1 | 3.4 | 15.5 | 4.0 | 2.0 | -16.0 | / | /
COCC(=O)N1C[C@H]2CON(C)[C@H]2C[C@H]1c1cccc(-c2ccccc2)c1 | / | 1.7 | 1.1 | / | 0.5 | / | /
O=C(Cn1cc([N+](=O)[O-])cn1)Nc1ccccn1 | 1.8 | 3.6 | -2.7 | 60.0* | 1.7 | -1.3 | 96.4
COc1ccc(OCC(=O)N2CCN(c3nnc(-c4ccc(C)cc4)c4ccccc34)CC2)cc1 | -1.1 | 13.0 | 11.6 | 54.0* | 1.1 | 0.7 | 91.2
C=CCn1cccc(C(=O)Nc2ccc(OC)c(OC)c2)c1=O | -5.3 | -5.4 | -5.0 | 48.0* | 1.5 | 0.1 | 97.4
NC(=O)c1ccc(NC(=O)COC(=O)c2cc3c(s2)CCC3)cc1 | -2.0 | 0.4 | -1.9 | 52.0* | -25.1 | 24.6 | 100.7
CCOC(=O)Cn1c(=O)oc2cc(S(=O)(=O)NC(C)c3ccccc3)ccc21 (centres undefined) | -3.0 | -6.1 | -6.4 | 2.0 | 3.9 | / | /
COc1ccccc1-c1ccc(Nc2cccc(C(C)=O)c2)nn1 | 1.2 | 7.1 | -0.1 | 2.0 | 0.8 | -7.8 | 103.3
O=C(N/N=C/c1ccco1)C1CC1c1ccccc1 (centres undefined) | 3.7 | 6.4 | 1.8 | 14.0 | -2.8 | / | /
COc1cccc2cc(C(=O)NCc3ccco3)c(=O)oc12 | -0.7 | 0.4 | -0.7 | 5.0 | 0.6 | / | /
COC(=O)c1ccc(C2c3[nH]c4ccccc4c3C[C@H]3C(=O)N(C4CCN(Cc5ccccc5)CC4)CC(=O)N23)cc1 (some centres undefined) | 19.9 | 7.5 | 20.4 | 0.0 | -2.3 | / | /
O=C(O)C1(S(=O)(=O)c2ccc(Cl)cc2)CCC1 | 1.9 | -13.3 | -10.8 | 0.0 | 1.6 | / | /
CCOc1ccc(-n2nc(C(=O)NC3CCCCC3)c3ccccc3c2=O)cc1 | 0.4 | 6.9 | -1.8 | 81.0* | 2.4 | -3.9 | 101.5
COC(=O)CNc1n[nH]c(=S)[nH]c1=O | 10.2 | 10.3 | 0.9 | 85.0* | 0.9 | -9.2 | 99.2
O=C(NN1C(=O)C2C3C=CC(C3)C2C1=O)c1ccccc1 (centres undefined) | -7.5 | -2.0 | -4.6 | 3.0 | 2.7 | / | /
CC1CCCCN1C(=O)Cn1cc(C(=O)c2ccco2)c2ccccc21 (centres undefined) | -4.5 | -2.0 | -4.0 | 97.0* | -0.7 | 2.0 | 97.9
CC12CCC(=O)C=C1CCC1C2CCC2(C)C1CC1C3C(=O)N(Cc4ccccc4)C(=O)C3CC(=O)C12 (centres undefined) | 3.9 | -4.1 | -3.9 | / | 2.7 | / | /
CCS(=O)(=O)Nc1cc2c3c(c1)CCN3C(=O)CC2 | 3.7 | 2.7 | -8.1 | 45.0* | 2.3 | 4.8 | 102.3
C[C@@H](C(=O)N=c1sc2ccccc2n1C)N1C(=O)C2CC=CCC2C1=O (some centres undefined) | -8.8 | 3.0 | 2.4 | / | 1.8 | / | /
COC(=O)c1cc(=O)n(Cc2ccc3c(c2)OCO3)c(=Nc2ccc(F)cc2)s1 | 5.5 | 2.5 | 0.1 | 10.0 | 4.4 | / | /
COC(Cn1c2c(c3cc(C)ccc31)CCCC2NCc1ccccc1)OC (centres undefined) | 10.0 | -2.8 | -7.6 | / | 1.9 | / | /
Cc1cc(CNCc2cn(C)nc2-c2ccc(Oc3ccccc3)cc2)on1 | -9.3 | 5.0 | -2.1 | 100.0* | -0.7 | -0.5 | 101.1
CSc1ccccc1C(=O)Nc1cccc(C)c1 | 2.1 | -0.5 | -1.3 | 97.0* | 1.3 | -0.4 | 93.8
COc1cccc(CC2(CO)CCCN(Cc3cn[nH]c3-c3ccccc3)C2)c1 (centres undefined) | 2.4 | -3.0 | -5.1 | 99.0* | -1.7 | -3.4 | 101.7
